Source: ChEMBL document CHEMBL1129587, “(Carboxyalkyl)benzyl propargyl ethers as selective inhibitors of leukocyte-type 12-lipoxygenases” (J Med Chem, 1996)

Target: T1, Arachidonate 12-lipoxygenase (Sus scrofa, UniProt P16469)
T1 sequence (P16469 whole entry): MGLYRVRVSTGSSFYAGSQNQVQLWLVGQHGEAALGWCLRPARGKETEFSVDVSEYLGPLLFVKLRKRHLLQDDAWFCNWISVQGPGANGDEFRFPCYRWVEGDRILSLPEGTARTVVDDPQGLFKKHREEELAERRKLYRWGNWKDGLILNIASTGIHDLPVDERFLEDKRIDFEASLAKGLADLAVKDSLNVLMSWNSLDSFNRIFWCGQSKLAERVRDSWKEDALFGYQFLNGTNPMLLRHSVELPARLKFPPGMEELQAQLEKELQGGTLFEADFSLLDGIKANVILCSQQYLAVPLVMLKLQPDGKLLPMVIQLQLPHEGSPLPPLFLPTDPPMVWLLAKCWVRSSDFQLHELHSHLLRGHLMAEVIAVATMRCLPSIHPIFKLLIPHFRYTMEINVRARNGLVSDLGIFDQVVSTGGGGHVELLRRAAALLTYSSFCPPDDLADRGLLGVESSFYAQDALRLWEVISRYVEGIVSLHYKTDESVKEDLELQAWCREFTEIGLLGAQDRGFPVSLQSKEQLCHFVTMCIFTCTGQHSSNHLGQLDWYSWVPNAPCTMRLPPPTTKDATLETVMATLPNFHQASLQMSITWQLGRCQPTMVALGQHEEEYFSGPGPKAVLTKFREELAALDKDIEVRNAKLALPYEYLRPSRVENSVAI
Test: Inhibitory activity against conversion of [1-14C]arachidonic acid to 12-HPETE and its reduction product 12-HETE by porcine leukocyte type 12-lipoxygenase
Outline: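 Porcine leukocyte cytosol (75 μg/mL) in 100 mM HEPES, 2 mM CaCl2, 1 mM MgCl2, pH 8.0. Inhibitor added in DMSO and preincubated with enzyme 5 min at 37 °C. [1-14C]arachidonic acid then added (5 μM final) and reacted 15 min. Mixture acidified, products extracted and separated by TLC, and 12-HETE conversion measured by radioactivity scanning. Incubations run in triplicate; IC50 determined from concentration series.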

IC50 [µM]	SMILES
> 10	CCCCCCCCC#CCSCc1cccc(CCC(=O)O)c1
> 10	CCCCCCCCCCC#CCOCc1ccc(CCCC(=O)O)cc1
> 10	CCCCCCCCCCCCCCC#CCOCc1ccc(CCC(=O)O)cc1
0.04	CCCCCCCCCC/C=C/COCc1ccc(CCC(=O)O)cc1
10	CCCCCCCCC#CCOCc1cccc(CCC(=O)O)c1
> 10	CCCCCCCCCCCCCCC#CCOCc1ccc(C(=O)O)cc1
5	O=C(O)CCc1ccc(COCC#CCCCCc2ccccc2)cc1
0.05	CCCCCCCCCCC#CCOCc1ccc(CC(=O)O)cc1
> 10	CCCCCCC#CCOCc1cccc(CCC(=O)O)c1
> 10	CCCCCC#CCCOCc1cccc(CCC(=O)O)c1
0.06	CCCCCCCCCCC#CCOCc1ccc(C(=O)O)cc1
6	CCCCCCCC#CCOCc1ccc(C(=O)O)cc1
2.5	CCCCCCCCCC/C=C\COCc1ccc(CCC(=O)O)cc1
0.32	CCCCCCCCCCC#CCOCc1cccc(CCC(=O)O)c1
> 10	CCCCCCCCCCCCCOCc1ccc(CCC(=O)O)cc1
